Experimental findings from publication PMC4467529 (Bioorganic & medicinal chemistry, 2015) are described below.

Each structure is given as a SMILES string. Entries after “also recorded” stand apart in the source; their conditions may differ.

Usually IC50 stands for the concentration that gives 50% inhibition.

A short description of series [1]: In vitro cytotoxicity, Neutral Red assay. It counts as cell-based. The following applies: pig, LLC-PK11 pig kidney epithelial cells. The gist of the method: (§1)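 Cells were kept in RPMI-1640 with 10% bovine calf serum and amikacin 60 mg/L at 37 °C, 5% CO₂. They were seeded at 25,000 cells/well and grown 24 h, then exposed 48 h to test compound diluted in serum-free medium, tested up to 25 μg/ml. Viability was read by Neutral Red, as % decrease versus vehicle. IC50 came from dose curves, in triplicate, with doxorubicin as reference.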

Series [2] can be described thus: In vitro cytotoxicity, Neutral Red assay. Type of series: cell-based. The note with it: human, SK-MEL malignant melanoma cells. Put shortly: as §1
Series [3] is described as follows: In vitro cytotoxicity, Neutral Red assay. Type of series: cell-based. The following applies: human, KB oral epidermal carcinoma cells. Put shortly: (§2)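 Cells grown in RPMI-1640 with 10% bovine calf serum and amikacin (60 mg/L), 37°C, 5% CO₂, 95% humidity. Seeded at 25,000 cells/well, grown 24 h. Test samples diluted in serum-free medium, exposure 48 h. Viable cells counted by Neutral Red uptake; % viability loss against vehicle control. IC50 from dose curves, triplicate, means reported.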

For another series, the system named is rat paw edema. The series can be described thus: Carrageenan-induced rat paw edema assay. The note with it: for in vivo anti-inflammatory activity (in words): rat paw edema, compared to ketorolac; for Edema thickness ±SEM, 1h / Edema thickness ±SEM, 2h / Edema thickness ±SEM, 3h / Edema thickness ±SEM, 4h: rat, 30 mg/kg intraperitoneally; for Edema thickness ±SEM, 1h: 1h after induction; for Edema thickness ±SEM, 2h: 2h after induction; for Edema thickness ±SEM, 3h: 3h after induction; for Edema thickness ±SEM, 4h: 4h after induction. It counts as in vivo. The gist of the method: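 Adult albino rats of both sexes (120–150 g), pre-hydrated with 3 ml water by gavage, in groups of five. Test compound or ketorolac tromethamine was suspended in distilled water with a few drops of Tween 80 and given i.p. 1 h before 1% carrageenan s.c. into the right hind subplantar paw. Controls got saline/Tween 80.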
Background: The carrageenan paw model is a standard test of acute inflammation.

Series [4] in a line: In vitro cytotoxicity, Neutral Red assay. It counts as cell-based. The following applies: human, BT-549 breast ductal carcinoma cells. The gist of the method: as §1
The nature of series [5]: In vitro cytotoxicity, Neutral Red assay. Type of series: cell-based. The following applies: African green monkey, Vero cells (kidney fibroblasts). Put shortly: as §1
Series [6] is described as follows: In vitro cytotoxicity, Neutral Red assay. It counts as cell-based. The note with it: human, SK-OV-3 ovary carcinoma cells. The gist of the method:
as §2

For the next series, the system named is NF-κB. Type of series: cell-based, human. The note with it: for NF-κB inhibitory activity (in words): PMA-induced SW1353 cells. Put shortly: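 SW1353 cells were grown in DMEM/F12 with 10% FBS and electroporated with an NF-κB luciferase plasmid (50 μg/mL; 160 V, one 70-ms pulse). They were plated at 1.25 × 10⁵ cells/well for 24 h. […] Parthenolide was the reference; Sp-1 served as control factor.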

On to `O=c1sc2ccccc2n1CCCCCCN1CCN(CCCCCn2c(=O)sc3ccccc32)CC1` [Compound 5t, 3-(5-(4-(6-(2-oxobenzo[d]thiazol-3(2H)-yl)hexyl)piperazin-1-yl)pentyl)benzo[d]thiazol-2(3H)-one], for which the IC50 at 48 h in series [1] is above 25 µg/mL. Besides, the IC50 at 48 h in series [2] is above 25 µg/mL. In addition, the IC50 at 48 h in series [3] was above 25 µg/mL. Moreover, in the series on rat paw edema, the “in vivo anti-inflammatory activity (in words)” value is “significant anti-inflammatory and analgesic activity; also recorded: moderate activities compared to ketorolac”; the “Edema thickness ±SEM, 1h” value is reported as 93.01 ± 1.93 ×10^−2 mm; the “Edema thickness ±SEM, 2h” value is recorded as 91.57 ± 2.63 ×10^−2 mm; the “Edema thickness ±SEM, 3h” value is 109.24 ± 1.36 ×10^−2 mm. In addition, in the series on rat paw edema, the “Edema thickness ±SEM, 4h” value is on record as 127.34 ± 1.87 ×10^−2 mm.
In series [1], `c1ccc2sc(SCCCCN3CCN(CCCCSc4nc5ccccc5s4)CC3)nc2c1` [Compound 8b, 1,4-bis(4-(benzo[d]thiazol-2-ylthio)butyl)piperazine] came in with an IC50 at 48 h above 25 µg/mL. In addition, the IC50 at 48 h in series [4] is above 25 µg/mL. Also, the IC50 at 48 h in series [5] was above 25 µg/mL. In series [6], the IC50 at 48 h is above 25 µg/mL. In addition, in the series on rat paw edema, the “in vivo anti-inflammatory activity (in words)” value is “significant anti-inflammatory and analgesic activity; also recorded: most active dimer; also recorded: promising in vivo activity which was comparable to indomethacin and ketorolac”; the “Edema thickness ±SEM, 1h” value is listed as 56.48 ± 2.14 ×10^−2 mm; the “Edema thickness ±SEM, 2h” value is recorded as 55.6 ± 2.09 ×10^−2 mm; the “Edema thickness ±SEM, 3h” value is listed as 61.32 ± 1.67 ×10^−2 mm. Besides, the “Edema thickness ±SEM, 4h” value in the series with rat paw edema is on record as 103.54 ± 1.77 ×10^−2 mm.
Turning to `O=c1sc2ccccc2n1CCCCCN1CCN(CCCCn2c(=O)sc3ccccc32)CC1` [Compound 5p, 3-(5-(4-(4-(2-oxobenzo[d]thiazol-3(2H)-yl)butyl)piperazin-1-yl)pentyl)benzo[d]thiazol-2(3H)-one], the IC50 at 48 h in series [1], in series [5], in series [3] and in series [6] was above 25 µg/mL each time.
In turn, `O=c1sc2ccccc2n1CCCCCCN1CCN(CCCCCCn2c(=O)sc3ccccc32)CC1` [Compound 3j, 3,3′-(piperazine-1,4-diylbis(hexane-6,1-diyl))bis(benzo[d]thiaazol-2(3H)-one)] displayed an IC50 at 48 h in series [1] above 25 µg/mL. This compound came in with an IC50 at 48 h in series [2] above 25 µg/mL. In series [5], this compound came in with an IC50 at 48 h above 25 µg/mL. For the same compound, in the series on rat paw edema, the “in vivo anti-inflammatory activity (in words)” value was “significant anti-inflammatory and analgesic activity; also recorded: moderate activities compared to ketorolac”; the “Edema thickness ±SEM, 1h” value is recorded as 95.50 ± 1.02 ×10^−2 mm; the “Edema thickness ±SEM, 2h” value is on record as 97.24 ± 2.35 ×10^−2 mm; the “Edema thickness ±SEM, 3h” value is reported as 101.6 ± 1.68 ×10^−2 mm. In addition, the “Edema thickness ±SEM, 4h” value with rat paw edema is on record as 123.5 ± 1.13 ×10^−2 mm.
Consider `O=c1sc2ccccc2n1CCCCN1CCN(CCCn2c(=O)sc3ccccc32)CC1` [Compound 5j, 3-(3-(4-(4-(2-oxobenzo[d]thiazol-3(2H)-yl)butyl)piperazin-1-yl)propyl)benzo[d]thiazol-2(3H)-one], for which the “NF-κB inhibitory activity (in words)” value in the series on NF-κB is “moderately active”.
In the case of `O=c1oc2ccccc2n1CCCCCN1CCN(CCCCCn2c(=O)oc3ccccc32)CC1` [Compound 3g, 3,3′-(piperazine-1,4-diylbis(pentane-5,1-diyl))bis(benzo[d]oxazol-2(3H)-one)], the IC50 at 48 h in series [1], in series [2], in series [4], in series [3] and in series [6] was above 25 µg/mL each time.
With `O=C(c1ccccc1)c1ccc2n1CCC2C(=O)O` (stereo not shown) [Ketorolac, ketorolac tromethamine, reference compound], in the series with rat paw edema, the “Edema thickness ±SEM, 1h” value is reported as 41.6 ± 2.02 ×10^−2 mm; the “Edema thickness ±SEM, 2h” value is 40.2 ± 2.82 ×10^−2 mm; the “Edema thickness ±SEM, 3h” value is given as 41.2 ± 2.06 ×10^−2 mm; the “Edema thickness ±SEM, 4h” value is listed as 40.4 ± 1.52 ×10^−2 mm.
`O=c1oc2ccccc2n1CCCN1CCN(CCCn2c(=O)oc3ccccc32)CC1` [Compound 3c, 3,3′-(piperazine-1,4-diylbis(propane-3,1-diyl))bis(benzo[d]oxazol-2(3H)-one)]: the IC50 at 48 h in series [1], in series [2], in series [4], in series [5], in series [3] and in series [6] was above 25 µg/mL in each case.
As to `O=c1sc2ccccc2n1CCCCCCN1CCN(CCCn2c(=O)sc3ccccc32)CC1` [Compound 5n, 3-(3-(4-(6-(2-oxobenzo[d]thiazol-3(2H)-yl)hexyl)piperazin-1-yl)propyl)benzo[d]thiazol-2(3H)-one], the half-inhibitory concentration (IC50) at 48 h in series [1], in series [5], in series [3] and in series [6] was above 25 µg/mL in each case. Further, the “NF-κB inhibitory activity (in words)” value with NF-κB is recorded as “moderately active”.
As for `O=c1oc2ccccc2n1CCCCCCN1CCN(CCCCn2c(=O)oc3ccccc32)CC1` [Compound 5q, 3-(6-(4-(4-(2-oxobenzo[d]oxazol-3(2H)-yl)butyl)piperazin-1-yl)hexyl)benzo[d]oxazol-2(3H)-one], the IC50 at 48 h in series [1], in series [2], in series [4], in series [5], in series [3] and in series [6] was above 25 µg/mL each time.
`O=c1oc2ccccc2n1CCCCCN1CCN(CCn2c(=O)oc3ccccc32)CC1` [Compound 5e, 3-(5-(4-(2-(2-oxobenzo[d]oxazol-3(2H)-yl)ethyl)piperazin-1-yl)pentyl)benzo[d]oxazol-2(3H)-one]: the IC50 at 48 h in series [1], in series [2], in series [4], in series [5], in series [3] and in series [6] was above 25 µg/mL throughout.
Regarding `O=c1oc2ccccc2n1CCCCCCN1CCN(CCCCCCn2c(=O)oc3ccccc32)CC1` [Compound 3i, 3,3′-(piperazine-1,4-diylbis(hexane-6,1-diyl))bis(benzo[d]oxazol-2(3H)-one)], the concentration for half-maximal inhibition (IC50) at 48 h in series [1], in series [5], in series [3] and in series [6] was above 25 µg/mL in each case. In the series with NF-κB (Homo sapiens, SW1353, read-out: NF-κB IC50), the IC50 is above 25 µg/mL. Besides, in the series with NF-κB, the “NF-κB inhibitory activity (in words)” value is “devoid of any activity”.
Consider `c1ccc2oc(SCCCCN3CCN(CCCCSc4nc5ccccc5o4)CC3)nc2c1` [Compound 8a, 1,4-bis(4-(benzo[d]oxazol-2-ylthio)butyl)piperazine], for which the IC50 at 48 h in series [5] and in series [6] was above 25 µg/mL each time.
On to `O=c1sc2ccccc2n1CCCCCN1CCN(CCCCCn2c(=O)sc3ccccc32)CC1` [Compound 3h, 3,3′-(piperazine-1,4-diylbis(pentane-5,1-diyl))bis(benzo[d]thiazol-2(3H)-one)], for which the IC50 at 48 h in series [1], in series [5] and in series [3] was above 25 µg/mL each time.
Turning to `O=c1sc2ccccc2n1CCCCCCN1CCN(CCn2c(=O)sc3ccccc32)CC1` [Compound 5h, 3-(6-(4-(2-(2-oxobenzo[d]thiazol-3(2H)-yl)ethyl)piperazin-1-yl)hexyl)benzo[d]thiazol-2(3H)-one], the “NF-κB inhibitory activity (in words)” value with NF-κB is on record as “moderately active”.
As to `O=c1oc2ccccc2n1CCCCCCN1CCN(CCCCCn2c(=O)oc3ccccc32)CC1` [Compound 5s, 3-(5-(4-(6-(2-oxobenzo[d]oxazol-3(2H)-yl)hexyl)piperazin-1-yl)pentyl)benzo[d]oxazol-2(3H)-one], the IC50 at 48 h in series [1], in series [5], in series [3] and in series [6] was above 25 µg/mL throughout.
Take `O=c1sc2ccccc2n1CCCCCN1CCN(CCCn2c(=O)sc3ccccc32)CC1` [Compound 5l, 3-(3-(4-(5-(2-oxobenzo[d]thiazol-3(2H)-yl)pentyl)piperazin-1-yl)propyl)benzo[d]thiazol-2(3H)-one]: the IC50 at 48 h in series [1], in series [5], in series [3] and in series [6] was above 25 µg/mL throughout.
Take `O=c1sc2ccccc2n1CCCCCCN1CCN(CCCCn2c(=O)sc3ccccc32)CC1` [Compound 5r, 3-(6-(4-(4-(2-oxobenzo[d]thiazol-3(2H)-yl)butyl)piperazin-1-yl)hexyl)benzo[d]thiazol-2(3H)-one]: the IC50 at 48 h in series [1], in series [5] and in series [6] was above 25 µg/mL each time.
